This sample holds only a part of the variants without activity.
B1: tRNA (parent)
chain: GUUCCGUUGGCGUAAUGGUAACGCGUCUCCCUCCUAAGGAGAAGACUGCGGGUUCGAGUCCCGUACGGAACG

Variants of: B1
Assay: yeast fitness relative to wild type (ratio to wild type); higher = fitter; tRNA-Arg(CCU), competitive growth, 37 C, YPD
Procedure, shortened: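 Genotype frequency changes were the basis for Darwinian fitness relative to wild type. The frequencies came from 100-nucleotide paired-end sequencing of gene amplicons from the start population and each end population of pooled yeast strains with tRNA-Arg(CCU) gene variants at the native locus. Competition ran in YPD at 37°C for 24 hours in six replicates, genotypes needed ≥ 100 starting reads, and estimates < 0.5 were set to 0.5.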

Going from C27U C30G A45C C60U C62G to C27U C30G C33G C34G A40U G52C G56C, the yeast fitness falls from 0.818 to no more than 0.5.

Going from C27U C30U A42C G58C to C27U C30U A70G, the yeast fitness rises from no more than 0.5 to 0.624.

C27U C30U C34A C62A and C27U C30U C34G A37C C61A cannot be ordered by yeast fitness: no more than 0.5 for the first, no more than 0.5 for the second.

First: C27U C30U C46G
Second: C27U C30U C46U U54G
The yeast fitness of the first is higher: 0.558 for the first, no more than 0.5 for the second.

First: C27U C31A
Second: C27U C31A A45U
The yeast fitness of the first is higher: 0.758 for the first, 0.747 for the second.

C27U C31A U35G C55G and C27U C31A U64G cannot be ordered by yeast fitness: no more than 0.5 for the first, no more than 0.5 for the second.

Compared with C27U C31G A69C, C27U C31U C60G is lower in yeast fitness: 0.604 for the first, 0.581 for the second.

Going from C27U C31U G48A to C27U C31U G52A, the yeast fitness falls from 1 to 0.639.

Going from C27U C31U U35C A36U C55A C66G to C27U C31U U53C, the yeast fitness falls from 0.777 to 0.678.

Going from C27U C33A C49G to C27U C33G A43G A45C, the yeast fitness rises from no more than 0.5 to 0.634.

C27U C33G A43U C60G and C27U C33G A57G cannot be ordered by yeast fitness: no more than 0.5 for the first, no more than 0.5 for the second.

First: C27U C33G C34G G44A G50A G52A A65U
Second: C27U C33U
The yeast fitness of the first is lower: no more than 0.5 for the first, 0.664 for the second.

C27U C33U A36U and C27U C33U A36U A43G cannot be ordered by yeast fitness: no more than 0.5 for the first, no more than 0.5 for the second.

Going from C27U C33U A40C C55A A65G to C27U C33U G38C C62U, the yeast fitness falls from 0.503 to no more than 0.5.

Going from C27U C33U G51A A70G to C27U C33U U35C, the yeast fitness falls from 0.555 to no more than 0.5.

C27U C33U U47A A70C and C27U C34A U54C cannot be ordered by yeast fitness: no more than 0.5 for the first, no more than 0.5 for the second.

C27U C34G C60A and C27U C34G G50A G68C cannot be ordered by yeast fitness: no more than 0.5 for the first, no more than 0.5 for the second.

C27U C34U C49G G56C and C27U C34U G41C U47G cannot be ordered by yeast fitness: no more than 0.5 for the first, no more than 0.5 for the second.

Compared with C27U C46A G50A, C27U C46G A69C is higher in yeast fitness: 0.73 for the first, 0.757 for the second.

Compared with C27U C46U A69C, C27U C46U C61A is lower in yeast fitness: 0.776 for the first, no more than 0.5 for the second.

Compared with C27U C46U G48A A69C, C27U C46U G48A G68A is lower in yeast fitness: 0.696 for the first, 0.635 for the second.

First: C27U C49A
Second: C27U C49G A69U
The yeast fitness of the first is higher: 0.785 for the first, 0.542 for the second.

Compared with C27U C49U U54A A57G C66A, C27U C55A A69U is lower in yeast fitness: 0.629 for the first, 0.549 for the second.

First: C27U C55A G58A
Second: C27U C55U
The yeast fitness of the first is lower: no more than 0.5 for the first, 0.773 for the second.

Compared with C27U C55U C60U A70U, C27U C60G is higher in yeast fitness: no more than 0.5 for the first, 0.735 for the second.

First: C27U C61A A69U
Second: C27U C62U G67A
The yeast fitness of the first is lower: 0.551 for the first, 0.573 for the second.

Going from C27U C66A G68C to C27U C66G, the yeast fitness rises from 0.543 to 0.744.

First: C27U C66U
Second: C27U C66U A69U
The yeast fitness of the first is higher: 0.955 for the first, 0.779 for the second.

First: C27U G38A
Second: C27U G38A A69U
The yeast fitness of the first is higher: 0.773 for the first, 0.667 for the second.

Compared with C27U G38A C66U, C27U G38A G51A is lower in yeast fitness: 0.623 for the first, no more than 0.5 for the second.

First: C27U G38A G68C
Second: C27U G38C
The yeast fitness of the first is lower: no more than 0.5 for the first, 0.626 for the second.

First: C27U G38C A57U
Second: C27U G38C A69U
The yeast fitness of the first is higher: 0.552 for the first, no more than 0.5 for the second.

C27U G38C G39A A43C C60G A65C and C27U G38C G67A cannot be ordered by yeast fitness: no more than 0.5 for the first, no more than 0.5 for the second.

First: C27U G39C
Second: C27U G39C C60A
The yeast fitness of the first is higher: 0.613 for the first, no more than 0.5 for the second.

First: C27U G39C G52A G56A
Second: C27U G41A C60A
The yeast fitness of the first is lower: 0.559 for the first, 0.878 for the second.

First: C27U G41A G58C A69C
Second: C27U G41A U47C
The yeast fitness of the first is lower: 0.645 for the first, 1.08 for the second.

First: C27U G41C C61G
Second: C27U G44A G52A A57C
The yeast fitness of the first is lower: no more than 0.5 for the first, 0.538 for the second.

Compared with C27U G48A C49U, C27U G48A C49U G67A is lower in yeast fitness: 1.01 for the first, 0.674 for the second.

Compared with C27U G48C, C27U G50A is higher in yeast fitness: 0.958 for the first, 0.991 for the second.

C27U G51A U64A A69G and C27U G51C C55A cannot be ordered by yeast fitness: no more than 0.5 for the first, no more than 0.5 for the second.

C27U G51C C55A C60A and C27U G52A U53A C62U cannot be ordered by yeast fitness: no more than 0.5 for the first, no more than 0.5 for the second.

Work on C27U G56A yielded a yeast fitness of 0.998.

Reference: the RNAGym collection of RNA variant scans (doi:10.1126/science.aae0568)
